Measured values reported in ChEMBL document CHEMBL1821623, “Anti-influenza virus polyketides from the acid-tolerant fungus Penicillium purpurogenum JS03-21” (J Nat Prod, 2011).

Each compound was assayed on Influenza A virus (assay: Antiviral activity against Influenza A virus H1N1 infected in MDCK cells assessed as compound concentration required for inhibiting influenza virus yield at 48 h post-infection by crystal violet staining based CPE inhibition assay).
Type: functional, organism-based
Summary of the method: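 CPE-inhibition assay against influenza A (H1N1). Ribavirin was the positive control. Activity was reported as an IC50 in μM.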
Work on NC(=O)c1ncn([C@@H]2O[C@H](CO)[C@@H](O)[C@H]2O)n1 [RIBAVIRIN] yielded an IC50 of 101 µM.
C/C=C/C1=CC2=CC(=O)[C@@](C)(OC(=O)c3c(C)cc(O)cc3O)C(=O)[C@@]2(O)[C@@H](O)O1 [PURPURQUINONE A] gave an IC50 of over 200 µM.
Work on C/C=C/C1=CC2=CC(=O)[C@@](C)(OC(=O)c3c(C)cc(O)cc3O)C(=O)C2=CO1 yielded an IC50 of over 200 µM.
Work on C/C=C/C1=CC2=CC(=O)[C@@](C)(OC(=O)c3c(O)cc(O)c(O)c3C)C(=O)[C@@]2(O)[C@@H](O)O1 [PURPURQUINONE B] yielded an IC50 of 61.3 µM.
For CC/C=C1\OC(=O)c2c1cc(O)c(O)c2C [PURPURESTER B], the IC50 was over 200 µM.
Work on C/C=C/C1=CC2=CC(=O)[C@@](C)(OC(=O)c3c(C)cc(O)cc3O)C(=O)[C@@]2(O)CO1 yielded an IC50 of 64 µM.
With CC1=C(O)C(=O)c2cc(O)c(O)cc2C1=O the IC50 was over 200 µM.
Work on CCC[C@]1(OC)OC(=O)c2c1cc(O)c(O)c2C [PURPURESTER A] yielded an IC50 of 85.3 µM.
In the case of O=Cc1cc(C(=O)O)cc(O)c1C(=O)c1c(O)cccc1O, the IC50 is reported as 58.6 µM.

Each compound was assayed on OVCAR-3 (assay: Cytotoxicity against human OVCAR3 cells).
Type: functional
For CCCCC[C@@H]1Cc2cc(O)c(C(=O)O)c3c2[C@H](C[C@]2(OC[C@H](CC(=O)C(C)(CC)C(=O)OC)[C@H]2C)O3)O1 (stereo not given in full) [BERKELIC ACID], the GI50 was 0.091 µM.
